Assay outcomes as filed in PubChem BioAssay.
Hits are enriched below; roughly 4.7% of the tested compounds scored in any of these assays.
FXN GAA850 act: increases GAA850 frataxin promoter reporter activity. HEK293 lucGAA850 FXN promoter luciferase reporter, 24 h; percent of 10 µM SAHA response. activation, % at 6 µM. 360,000 compounds, 0.56% hits. AID 540364;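 active = activation above the average of all compounds screened plus 3 SD, cutoff fixed separately per campaign, cut at about 7.5% in these data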;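 also: 0% = DMSO wells and 100% = 10 µM SAHA wells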
MC4R ag barr: human MC4R agonism via beta-arrestin | U2OS MC4R beta-arrestin complementation, luminescence; percent of melanotan II response, DMSO zero | P32245 | 360,000 compounds, 0.98% hits | activation, % at 8.9 µM;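 active = activation above a per-plate cutoff, the mean activation of sample wells on that plate plus 3 SD, cut at about 8% in these data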
MC4R antagonist: blocks human MC4R cAMP signaling; MC4R-expressing cells, MTII-stimulated cAMP, LANCE TR-FRET; inhibition, % at 6.5 µM; 360,000 compounds, 0.48% hits;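 active = inhibition above its plate's cutoff, the mean of tested wells on that plate plus 3 SD, cut at about 29% in these data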;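 also: 0% = Melanotan II alone and 100% = Melanotan II plus saturating MCL0020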
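System: U2OS cells stably expressing human melanocortin 4 receptor (MC4R). Reagent: Melanotan II challenge after compound preincubation. Doses: 6.5 µM. Times: 30-min compound, 1-h challenge, 1-h detection, room temperature. Measured by: TR-FRET with Eu-cAMP and labeled anti-cAMP, 671 nm. Replicates: singlicate.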
m5-HT2A agonist: agonists of mouse serotonin 5-HT2A receptor (HTR2A) | 360,000 compounds, 0.66% hits | CHO-K1 mHTR2A beta-arrestin complementation, luminescence; percent of 30 µM serotonin response | activation, % at 7.6 µM;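 active = activation above a run cutoff, the mean activation of all tested compounds plus 3 SD, cut at about 14% in these data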;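 also: 0% = plate median of compound wells and 100% = 30 µM serotonin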
AHR activator: activators of human aryl hydrocarbon receptor | 320,000 compounds, 2.5% hits | AHR-responsive luciferase reporter cells, luminescence | P35869 | activation, % at 5 µM | AID 2796; in the data active = activation above about 47%;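 also: 0% = vehicle wells and 100% = reference agonist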
MOR ag counter: OPRM1 agonism in mouse HTR2A counterscreen. U2OS OPRM1 beta-arrestin PathHunter, luminescence; DMSO 0%, DAMGO 9.3 µM 100%. shares compounds with m5-HT2A agonist. activation, % at 9.3 µM. 2,300 compounds, 5.3% hits;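 active = mean activation above the mean of DMSO-only wells plus 3 SD, cut at about 0.5% in these data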
Target sequence (P35372 whole entry, looked up): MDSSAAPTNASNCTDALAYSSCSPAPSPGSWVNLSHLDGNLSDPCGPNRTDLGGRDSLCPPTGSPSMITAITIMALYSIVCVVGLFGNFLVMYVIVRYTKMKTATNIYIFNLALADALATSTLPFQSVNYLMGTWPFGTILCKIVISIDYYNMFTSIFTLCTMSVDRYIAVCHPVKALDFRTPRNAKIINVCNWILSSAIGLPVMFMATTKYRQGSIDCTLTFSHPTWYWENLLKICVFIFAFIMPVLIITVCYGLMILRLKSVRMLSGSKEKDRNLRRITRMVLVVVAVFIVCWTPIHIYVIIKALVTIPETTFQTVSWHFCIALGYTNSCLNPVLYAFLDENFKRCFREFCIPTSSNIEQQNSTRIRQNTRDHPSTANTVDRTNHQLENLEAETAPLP
m5-HT2A ag conf: mouse HTR2A agonism confirmed; CHO-K1 PathHunter beta-arrestin recruitment, luminescence; DMSO 0%, 30 µM serotonin 100%; shares compounds with m5-HT2A agonist; activation, % at 7.6 µM; AID 624381; 2,300 compounds, 19% hits;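 active = mean activation across triplicates above the hit threshold derived in the original primary screen, cut at about 15% in these data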
Numbers without * were called inactive; · = no result shown.

SMILES	FXN GAA850 act	MC4R ag barr	MC4R antagonist	m5-HT2A agonist	AHR activator	MOR ag counter	m5-HT2A ag conf
CC(=O)c1cccc(Nc2ccc(C#N)cc2)c1	·	·	·	0.7	·	·	·
O=C(O)CCCCCNS(=O)(=O)c1ccc2c3c(cccc13)C(=O)N2	1.5	-0.6	8.8	15.9*	·	-0.7	-3.4
C[C@H](O)[C@@H]1CN2CCc3c([nH]c4ccccc34)[C@@H]2C[C@@H]1N(C)C(=O)Nc1ccc(Br)cc1	·	·	·	15.5*	·	·	26.7*
COc1ccc(C(=O)N(Cc2ccco2)Cc2cc3cc(C)ccc3[nH]c2=O)cc1OC	-0.9	-1.9	12.4	-1.7	2.5	·	·
OCC[C@@H]1C[C@H](O)[C@@H](O)[C@@]2(OCCCc3cc(C(F)(F)F)ccc32)O1	·	·	·	14.7*	·	-0.3	6.9
c1ccc(CN2CCN(c3ncccn3)CC2)cc1	3.6	-1.2	-2.6	34.7*	-4.1	-0.4	97.9*
CCOC(=O)c1[nH]c(C)c(C(=O)OCc2ccc(C)cc2)c1C	-2.0	-0.4	0.7	-0.8	6.7	·	·
CC(C)NC(=O)N(C)C[C@H]1Oc2cc(C#Cc3ccc(F)cc3)ccc2S(=O)(=O)N([C@H](C)CO)C[C@H]1C	-4.2	-0.2	12.0	41.1*	·	-0.7	23.8*
COc1ccc(C(=O)OCC(=O)N2CCN(S(=O)(=O)c3ccc(C)cc3)CC2)cc1[N+](=O)[O-]	-0.2	0.4	8.2	10.0	·	·	·
O=S1(=O)CC(N2CCN(CCO)CC2)CN1Cc1ccccc1 (stereo not drawn)	·	·	·	-4.1	·	·	·
Cc1ccc(C(=O)NCC(=O)N(C)Cc2ccccc2C)s1	3.1	1.5	2.6	19.4*	·	-0.7	-2.8
Cc1ccc(-c2nc3c(c(SCC(=O)N4CCOCC4)n2)COC(C)(C)C3)cc1	1.7	-2.9	-1.1	20.0*	-4.1	-0.4	-2.9
CCCCCN1CC(=O)N2C(C)c3[nH]c4ccccc4c3C[C@H]2C1=O (stereo partly drawn)	-0.1	2.4	14.0	-0.6	-0.9	·	·
CCN(CC)C1CCN(C(=O)c2cc(COc3ccc(-n4cncn4)cc3)on2)C1 (stereo not drawn)	3.0	1.6	4.6	15.6*	-0.6	-0.7	-2.9
COc1ccc2c(CC(=O)OCC(=O)N3CCc4ccccc43)coc2c1	1.0	-1.6	-0.4	15.9*	5.0	-0.4	-4.8
CSc1nc2ccc3nc(NC(=O)c4cccs4)sc3c2s1	-1.3	0.8	9.2	3.4	13.0	·	·
O=C(NC(=S)Nc1ccccn1)c1cccc([N+](=O)[O-])c1	1.1	-0.3	0.5	27.3*	10.7	-0.7	-4.5
COC(=O)c1cnc(Nc2nc(CN)cs2)nc1C(F)(F)F	0.6	-0.8	-0.8	4.9	·	·	·
Cc1nc(C(F)(F)F)ccc1C(=O)N1CCC1(C)C(=O)NS(=O)(=O)c1ccc2ccccc2c1 (stereo not drawn)	0.2	-1.2	11.2	2.1	·	·	·
C(=N\Nc1nc(N2CCCC2)nc(N2CCCC2)n1)/c1cccnc1	1.5	-3.2	3.0	14.9*	7.5	-0.4	-0.7
O=C(NC1CCCCC1)N1CCNCC1	0.6	-1.0	-6.3	14.4*	·	-0.6	-2.4
CCN(CC)S(=O)(=O)c1ccc(NC(=O)Nc2cccc(C(F)(F)F)c2)cc1	-2.0	0.3	2.9	-5.7	0.2	·	·
CCS(=O)(=O)c1ccc(Sc2nncn2C)c([N+](=O)[O-])c1	2.1	-2.5	-2.4	14.5*	-3.0	0.0	3.9
N#CC(c1ccc(F)cc1)c1ccc(C(=O)c2ccc(F)cc2)cc1 (stereo not drawn)	3.9	-0.1	-2.2	14.5*	0.1	-0.4	-6.0
CSc1ccc(CN2C(=O)C(C)ON=C2c2ccccc2F)cc1 (stereo not drawn)	1.1	2.7	10.4	4.4	·	·	·
SMILES	FXN GAA850 act	MC4R ag barr	MC4R antagonist	m5-HT2A agonist	AHR activator	MOR ag counter	m5-HT2A ag conf
OCC1(Cc2ccc(Cl)cc2)CCN(CCCc2ccccc2)CC1	-1.8	3.4	0.8	17.8*	15.1	-0.3	44.0*
Cc1c(C(=O)N2CCN(Cc3ccc4c(c3)OCO4)CC2)sc2ncnc(N3CCN(c4ccccc4F)CC3)c12	-6.5	-3.8	-4.8	25.3*	2.1	-0.3	36.1*
Cc1cc2nc(C)c(=O)n(C)c2cc1C	0.7	1.5	10.4	6.2	-0.6	·	·
Cc1cc(-c2ccc3ccccc3c2)n2ncnc2n1	0.1	-2.5	-3.9	20.9*	-0.6	-0.1	1.2
COc1ccc(CN(CC(=O)NC2CCCC2)C(=O)CCC(=O)Nc2nc(C)cs2)cc1	1.9	-2.0	-2.3	-2.6	2.5	·	·
O=C1C(=Cc2ccccc2O)SC(=S)N1CCCN1CCOCC1	-0.2	-0.8	5.8	2.1	·	·	·
CN(C)C(=O)c1ccc(NC(=O)COC(=O)C2=COCCO2)cc1	1.4	-2.6	16.6	18.1*	2.9	-0.6	-3.6
CCN(CC)c1nc(C(N)=O)cc(-c2ccccc2)n1	-0.6	1.7	10.6	1.2	13.1	·	·
CCCS(=O)(=O)NC(=O)C1(C)CCN(C(=O)C2(c3ccc(Cl)cc3)CCCC2)C1 (stereo not drawn)	0.8	-0.3	10.2	16.5*	·	0.0	1.8
COc1ccccc1C(=O)COC(=O)c1cc(S(=O)(=O)N2CCCCC2)ccc1N1CCOCC1	0.1	1.9	-2.0	17.5*	-1.1	-0.3	-0.7
CC(C)(C)OC(=O)N1CCN(C(=O)OCC2c3ccccc3-c3ccccc32)CC1C(=O)O (stereo not drawn)	0.2	1.1	-3.5	-1.8	2.8	·	·
Clc1ccc(CN2CCN(c3ncccn3)CC2)cc1	0.3	-0.5	6.1	28.8*	-3.6	0.1	116.6*
CCOC(=O)C1=CCN(S(=O)(=O)c2ccc(F)cc2)C1c1ccc(F)cc1 (stereo not drawn)	·	·	·	-1.5	·	·	·
CCN1C(=O)C(=O)N(CC(=O)Nc2cccc(C(F)(F)F)c2)C1=O	1.4	-2.0	0.8	44.0*	0.2	-0.7	-4.4
N#CC1=C(Nc2ccccc2Cl)SC2(CCCC2)NC1=O	·	·	·	-1.6	·	·	·
CN(Cc1ccccc1)C(=O)c1csc([C@@H]2C[C@H](O)[C@@H](CO)O2)n1	0.2	-1.7	-4.3	1.1	·	·	·
CCOC(=O)N1CCN(Cc2ccc(OCC(O)CN3CCCCC3)cc2)CC1 (stereo not drawn)	-1.1	-0.5	9.7	33.1*	0.2	0.1	70.7*
COc1ccccc1NC(=O)CN1C(=O)NC2(CCCc3ccccc32)C1=O (stereo not drawn)	0.2	-0.2	1.4	0.0	-0.4	·	·
O=C(O)c1ccc(-n2ccnc2)c([N+](=O)[O-])c1	1.6	-0.6	6.1	3.0	6.1	·	·
COC(=O)CCC(=O)NNC(=O)c1ccc([N+](=O)[O-])cc1	0.5	-4.5	5.2	14.4*	0.6	-0.2	6.2
